{
  "source": "paper PMC5469400",
  "about": "(Drug Metabolism and Disposition, 2017)",
  "key": {"[1]": {"assay": "DCF clearance / PK in the LiverChip, one-compartment model", "format": "in vitro ADME", "settings": "human"}, "[2]": {"test_system": "coculture of hepatocytes and Kupffer cells (10:1)", "assay": "Extrapolation of in vitro DCF clearance to predicted hepatic clearance", "format": "in vitro ADME, human"}, "[3]": {"test_system": "primary hepatocyte–Kupffer cell cocultures", "assay": "WST-1 cell viability in the LiverChip, repeat dosing", "format": "cell-based", "settings": "Homo sapiens, read-out: IC50 (cell viability, WST-1)", "how_it_was_run": "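Perfused LiverChip cocultures of cryopreserved primary human hepatocytes and Kupffer cells (10:1, 600,000 cells/well; post-thaw viability >85%). Test compound in DMSO (0.5% v/v final) dosed from day 5. Medium and fresh compound replaced every 48 h. Viability measured by WST-1; mean of two replicates.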"}, "[4]": {"test_system": "primary human hepatocyte and Kupffer cell cocultures", "assay": "LDH release in the LiverChip", "format": "cell-based", "how_it_was_run": "(§1)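 Cryopreserved primary human hepatocytes and Kupffer cells (10:1, 600,000 cells/well) were cocultured in perfused LiverChip scaffolds (1.0 µl/s), with hydrocortisone-containing (100 nM) WEM from day 3. Test compound in DMSO (0.5% v/v final) was given from day 5 and redosed at each 48-hour medium change, ±LPS 1 µg/ml. Medium was sampled 48 hours after each dose for albumin (ELISA) and LDH activity; n = 3, S.D.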"}, "[5]": {"test_system": "primary human hepatocyte and Kupffer cell cocultures", "assay": "Albumin secretion", "format": "cell-based", "settings": "high DCF concentrations (>50×), measured 48 hours after each dose", "how_it_was_run": "as §1"}, "[6]": {"test_system": "bile acid production in 3D liver coculture", "assay": "Bile acids in culture medium by LC-MS", "format": "cell-based, human", "settings": "for level of GCA after 48 h / level of cholic acid after 48 h / level of glycochenodeoxycholic acid 3-glucuronide after 48 h / level of glycochenodeoxycholic acid after 48 h / level of taurocholic acid after 48 h: 0 μM DCF = 100, relative EIC", "how_it_was_run": "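Perfused LiverChip cocultures of cryopreserved primary human hepatocytes and Kupffer cells (10:1, 600,000 cells/well) in WEM with 100 nM hydrocortisone. Test compound in DMSO (0.5% v/v final) or LPS 1 µg/ml added from day 5, refreshed at 48 h medium changes. d5-GCA internal standard added before extraction. Bile acids in medium at 48 h by accurate MS peak area (EIC%) relative to vehicle = 100. Mean of two technical replicates.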"}, "[7]": {"test_system": "proteins in hepatocyte-Kupffer cell coculture medium", "assay": "Shotgun proteomics of secreted proteins, spectral counting", "format": "cell-based, human", "settings": "440 μM DCF", "how_it_was_run": "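Perfused hepatocyte–Kupffer cell coculture medium was collected from control and 440 μM test compound cultures on days 5 and 7 and depleted of albumin. Proteins were taken up in 8 M urea/50 mM ABC with ProteaseMAX, reduced with DTT (56°C, 30 min) and alkylated with IAA (30 min, room temperature, dark). Fractions were cleaned on C18, analysed by shotgun LC-MS/MS and quantified by spectral counting.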"}, "[8]": {"test_system": "acute phase proteins (APPs)", "assay": "iTRAQ 8plex quantitation of acute phase proteins in conditioned medium", "format": "cell-based, human", "settings": "day 7; normalized to untreated control; drug 440 μM DCF, LPS 1 µg/ml", "how_it_was_run": "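Day 7 conditioned medium from perfused human hepatocyte–Kupffer cell cocultures treated with test compound (440 μM), LPS (1 µg/ml) or both. Albumin depleted; 100 μg protein reduced (2 mM TCEP, 37°C, 30 min), blocked (10 mM MMTS, 1 h) and trypsin-digested (1:40 w/w, 37°C overnight). Peptides iTRAQ-8plex labelled (3 h, RT), then C18-cleaned. Values are ln2 ratios versus untreated control (combined treatment versus LPS).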"}, "[9]": {"settings": "wells in the absence of cells, concentration monitored over 24 hours"}, "[10]": {"settings": "cited from earlier work"}},
  "data": [
    {"molecule": "O=C(O)Cc1ccccc1Nc1c(Cl)cccc1Cl", "note": "[DCF, diclofenac]", "values": [
      {"measurement": "half-life at 4.4 µM", "setting": "[1]", "value": 14.6, "unit": "h"},
      {"measurement": "underprediction of predicted CLh versus in vivo plasma clearance", "setting": "[2]", "value": "< 7", "unit": "fold"},
      {"measurement": "IC50", "setting": "[3]", "value": 227, "unit": "µM"},
      {"measurement": "LDH release", "setting": "[4]; high DCF concentrations (>50×), measured 48 hours after each dose", "value": "became more pronounced after the second dose"},
      {"measurement": "albumin secretion", "setting": "[5]", "value": "declined after a single dose"},
      {"measurement": "DCF-induced toxicity as assessed by suppression of GCA production", "setting": "[6]; 0, 44, 110, 220 and 440 µM DCF", "value": "continuous dose-response relationship"},
      {"measurement": "level of GCA after 48 h", "setting": "[6]; 110 μM DCF", "value": 57, "unit": "%"},
      {"measurement": "level of cholic acid after 48 h", "setting": "[6]; 110 μM DCF", "value": 66, "unit": "%"},
      {"measurement": "level of glycochenodeoxycholic acid 3-glucuronide after 48 h", "setting": "[6]; 110 μM DCF", "value": 69, "unit": "%"},
      {"measurement": "level of glycochenodeoxycholic acid after 48 h", "setting": "[6]; 110 μM DCF", "value": 50, "unit": "%"},
      {"measurement": "level of taurocholic acid after 48 h", "setting": "[6]; 110 μM DCF", "value": 77, "unit": "%"},
      {"measurement": "level of GCA after 48 h", "setting": "[6]; 440 μM DCF", "value": 2, "unit": "%"},
      {"measurement": "level of cholic acid after 48 h", "setting": "[6]; 440 μM DCF", "value": 12, "unit": "%"},
      {"measurement": "level of glycochenodeoxycholic acid 3-glucuronide after 48 h", "setting": "[6]; 440 μM DCF", "value": 14, "unit": "%"},
      {"measurement": "level of glycochenodeoxycholic acid after 48 h", "setting": "[6]; 440 μM DCF", "value": 15, "unit": "%"},
      {"measurement": "level of taurocholic acid after 48 h", "setting": "[6]; 440 μM DCF", "value": 10, "unit": "%"},
      {"measurement": "number of proteins different between control and DCF-treated samples", "setting": "[7]; day 5", "value": 13, "unit": "proteins"},
      {"measurement": "number of additional proteins elevated, not identified in the control", "setting": "[7]; day 7", "value": 68, "unit": "proteins"},
      {"measurement": "ln2 iTRAQ value, Haptoglobin", "setting": "[8]", "value": 0.5},
      {"measurement": "ln2 iTRAQ value, α1 antiproteinase", "setting": "[8]", "value": 1.0},
      {"measurement": "ln2 iTRAQ value, α2 macroglobulin", "setting": "[8]", "value": "−1.0"},
      {"measurement": "binding to the LiverChip components", "setting": "[9]", "value": "no detectable binding"},
      {"measurement": "in vivo plasma clearance", "setting": "[10]; human, ref http://www.capkr.man.ac.uk", "value": 3.8, "unit": "ml/min per kilogram"},
      {"measurement": "Cmax", "setting": "[10]; recommended dose of DCF in humans", "value": 4.4, "unit": "µM"}
    ]},
    {"molecule": "lipopolysaccharide [LPS]", "values": [
      {"measurement": "effect of LPS codosing on toxicity profile of DCF", "setting": "[4]; gross markers of functionality and cell death, LPS 1 µg/ml", "value": "does not significantly change the toxicity profile"},
      {"measurement": "effect of LPS together with DCF on drug toxicity (bile acid production)", "setting": "[6]; LPS alone, DCF, LPS plus DCF", "value": "synergistic effect"},
      {"measurement": "ln2 iTRAQ value, Amyloid β A4 protein isoform b", "setting": "[8]", "value": "−1.7"},
      {"measurement": "ln2 iTRAQ value, Angiotensinogen", "setting": "[8]", "value": 3.7},
      {"measurement": "ln2 iTRAQ value, Ceruloplasmin", "setting": "[8]", "value": 3.8},
      {"measurement": "ln2 iTRAQ value, Complement component C3", "setting": "[8]", "value": 5.1},
      {"measurement": "ln2 iTRAQ value, Haptoglobin", "setting": "[8]", "value": 3.8},
      {"measurement": "ln2 iTRAQ value, Hypothetical protein", "setting": "[8]", "value": 3.9},
      {"measurement": "ln2 iTRAQ value, Leucine-rich α2-glycoprotein", "setting": "[8]", "value": 2.8},
      {"measurement": "ln2 iTRAQ value, Liver carboxylesterase 1 isoform a", "setting": "[8]", "value": 2.4},
      {"measurement": "ln2 iTRAQ value, Retinol binding protein 4", "setting": "[8]", "value": 5.0},
      {"measurement": "ln2 iTRAQ value, Serum albumin", "setting": "[8]", "value": 3.9},
      {"measurement": "ln2 iTRAQ value, Transferrin", "setting": "[8]", "value": 3.0},
      {"measurement": "ln2 iTRAQ value, Transthyretin", "setting": "[8]", "value": 1.3},
      {"measurement": "ln2 iTRAQ value, Vitamin D binding protein", "setting": "[8]", "value": 2.1},
      {"measurement": "ln2 iTRAQ value, α1-acid glycoprotein 1", "setting": "[8]", "value": 7.0},
      {"measurement": "ln2 iTRAQ value, α1-acid glycoprotein 2", "setting": "[8]", "value": 5.0},
      {"measurement": "ln2 iTRAQ value, α1-antitrypsin", "setting": "[8]", "value": 4.2},
      {"measurement": "ln2 iTRAQ value, α1 antiproteinase", "setting": "[8]", "value": 4.2},
      {"measurement": "ln2 iTRAQ value, α2-HS glycoprotein", "setting": "[8]", "value": 1.5}
    ]}
  ]
}
